Measurements gathered from unrelated publications.
Each line is one published result; the experiments were not run side by side.
ERBB2: Receptor tyrosine-protein kinase erbB-2 (ERBB2, Homo sapiens, UniProt P04626)

The inhibition of `CN(C)C/C=C/C(=O)Nc1cc2c(Nc3ccc(F)c(Cl)c3)ncnc2cc1O[C@H]1CCOC1` is reported as about 100% (ERBB2; cell-free assay, competition with immobilised ligand; 10 µM).
`O=C(COP(=O)(O)O)[C@@H](O)[C@H](O)[C@H](O)COP(=O)(O)O` gave a ΔTm of -6.2 °C (Son of sevenless homolog 1 (SOS1, Homo sapiens, UniProt Q07889); thermal stability; 5 mM, lysate).
With `O=C(O)CNc1cccc(CN(Cc2ccc(-n3cccn3)cc2)S(=O)(=O)c2cccnc2)n1` the inhibition was 0% (Carbonic anhydrase 1 (CA1, Homo sapiens, UniProt P00915); enzyme activity, inhibitor; 10 µM).
The remaining binding of `Cc1cc([C@@H](C)Nc2ccccc2C(=O)O)c2nc(N3CCC(F)(F)CC3)c(C#N)c(=O)n2c1` is reported as 100% (Tyrosine-protein kinase ABL1, phosphorylated (ABL1, Homo sapiens, UniProt P00519); binding, competition with immobilised ligand; 1 µM).
`CC(C)OC(=O)CNc1cccc(CN(Cc2ccc(-n3cccn3)cc2)S(=O)(=O)c2cccnc2)n1` has an inhibition of 4% (Alpha-2A adrenergic receptor (ADRA2A, Homo sapiens, UniProt P08913); ligand displacement, radioligand; 10 µM).
`CCc1nn(C)c2nc(-c3ccc(C(=O)O)cc3)nc(NCc3ccc(F)cc3)c12` gave an inhibition of 35.7% (cGMP-dependent 3',5'-cyclic phosphodiesterase (PDE2A, Homo sapiens, UniProt O00408); enzyme activity, inhibitor, radiometric; 10 µM).
`CNc1ncc2c(/C=C/C(=O)N3CCC(OC)CC3)nn(Cc3cccc(C(F)(F)F)c3)c2n1` gave a remaining activity of 92% (Tyrosine-protein kinase ABL1 (ABL1, Homo sapiens, UniProt P00519); enzyme activity, inhibitor, radiometric; 1 µM).
The inhibition of `C=CC(=O)N1CCCN(C(=O)c2cc(Sc3cnc(NC(=O)C4CC4)s3)c(C)cc2OC)C[C@H]1C` is reported as over 95% (Tyrosine-protein kinase ITK/TSK (ITK, Homo sapiens, UniProt Q08881); enzyme activity, inhibitor; 1 µM).
`C=CC(=O)N1CCC(COCC(=O)N2CCN(c3nc(-c4cnc(N)nc4C(F)F)nc(N4CCOC[C@@H]4C)n3)CC2)CC1` gave a remaining binding of 97% (Mitogen-activated protein kinase kinase kinase 2 (MAP3K2, Homo sapiens, UniProt Q9Y2U5); binding, competition with immobilised ligand; 1 µM).
With `COc1cc(-c2cncc3c2CN(C)Cc2cc(N4CCNCC4)ccc2-3)cc(OC)c1OC` the remaining activity was 106% (ERBB2; enzyme activity, inhibitor; 1 µM).
